Drawing on ChEMBL document CHEMBL4376814, “Novel cyclin-dependent kinase 9 (CDK9) inhibitor with suppression of cancer stemness activity against non-small-cell lung cancer” (Eur J Med Chem, 2019), this text covers inhibition, Activity and IC50 for one compound.

The structures appear in SMILES notation. Activity calls are given as the source filed them. The rule behind the calls is not given here.

Experiment [1] addresses Fibroblast growth factor receptor 3 (Homo sapiens) (UniProt P22607). Nature of the experiment: Inhibition of recombinant human FGFR3 (447 to 761 residues) at 1 uM using poly(Glu, Tyr) 4:1 as substrate measured after 40 mins in presence of [gamma33P]ATP by scintillation counting method relative to control.
For experiment [2], the target named is Serine/threonine-protein kinase MARK2 (Homo sapiens) (UniProt Q7KZI7). Briefly: Inhibition of recombinant full-length human PAR1Balpha at 1 uM using KKKVSRSGLYRSPSMPENLNRPR as substrate measured after 40 mins in presence of [gamma33P]ATP by scintillation counting method relative to control.
Serine/threonine-protein kinase MARK2 (Homo sapiens), sequence (Q7KZI7 whole entry): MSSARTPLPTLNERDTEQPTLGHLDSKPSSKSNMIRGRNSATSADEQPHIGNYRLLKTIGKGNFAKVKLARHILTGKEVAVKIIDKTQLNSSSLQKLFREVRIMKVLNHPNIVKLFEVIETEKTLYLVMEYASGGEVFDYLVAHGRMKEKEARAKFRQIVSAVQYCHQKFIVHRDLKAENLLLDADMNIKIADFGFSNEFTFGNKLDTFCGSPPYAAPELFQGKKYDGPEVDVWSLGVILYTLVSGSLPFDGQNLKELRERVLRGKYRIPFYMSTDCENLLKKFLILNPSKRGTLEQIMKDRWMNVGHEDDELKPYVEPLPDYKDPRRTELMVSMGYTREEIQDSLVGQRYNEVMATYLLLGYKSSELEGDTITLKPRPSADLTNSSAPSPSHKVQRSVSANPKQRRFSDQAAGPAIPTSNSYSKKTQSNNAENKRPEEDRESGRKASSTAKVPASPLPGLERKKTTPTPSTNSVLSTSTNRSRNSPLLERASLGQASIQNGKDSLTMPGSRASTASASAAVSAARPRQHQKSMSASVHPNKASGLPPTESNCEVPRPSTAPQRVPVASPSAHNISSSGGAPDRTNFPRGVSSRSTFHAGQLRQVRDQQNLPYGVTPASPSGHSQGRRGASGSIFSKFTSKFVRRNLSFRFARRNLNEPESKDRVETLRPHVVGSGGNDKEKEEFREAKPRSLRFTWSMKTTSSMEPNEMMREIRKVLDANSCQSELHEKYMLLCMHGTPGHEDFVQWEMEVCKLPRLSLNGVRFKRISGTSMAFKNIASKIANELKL
The next experiment is filed under the species Homo sapiens. Nature of the experiment: Inhibition of recombinant full-length human ATRIP/ATR M211T mutant at 1 uM using GST-cMyc-p53 as substrate measured after 40 mins by fluorescence assay relative to control.
Experiment [3] deals with Fibroblast growth factor receptor 1 (Homo sapiens) (UniProt P11362). Briefly: Inhibition of recombinant human FGFR1 (456 to 765 residues) at 1 uM using KKKSPGEYVNIEFG as substrate measured after 40 mins in presence of [gamma33P]ATP by scintillation counting method relative to control.
In experiment [4] the target is Testis-specific serine/threonine-protein kinase 3 (Homo sapiens) (UniProt Q96PN8). Briefly: Inhibition of recombinant full-length human TSSK3 at 1 uM using AMARAASAAALARRR as substrate measured after 40 mins in presence of [gamma33P]ATP by scintillation counting method relative to control.
Testis-specific serine/threonine-protein kinase 3 (Homo sapiens), sequence (Q96PN8 whole entry): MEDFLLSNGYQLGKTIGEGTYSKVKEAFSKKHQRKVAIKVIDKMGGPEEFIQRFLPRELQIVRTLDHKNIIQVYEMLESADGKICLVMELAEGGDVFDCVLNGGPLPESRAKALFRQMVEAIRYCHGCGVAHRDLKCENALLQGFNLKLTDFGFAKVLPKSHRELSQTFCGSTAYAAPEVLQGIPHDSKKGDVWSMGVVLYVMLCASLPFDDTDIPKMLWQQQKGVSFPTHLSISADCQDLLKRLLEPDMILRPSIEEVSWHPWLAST
Experiment [5] has as its target Tyrosine-protein kinase Fyn (Homo sapiens) (UniProt P06241). Nature of the experiment: Inhibition of recombinant full-length human Fyn at 1 uM using KVEKIGEGTYGVVYK as substrate measured after 40 mins in presence of [gamma33P]ATP by scintillation counting method relative to control.
The target in experiment [6] is Serine/threonine-protein kinase B-raf (Homo sapiens) (UniProt P15056). Briefly: Inhibition of recombinant human BRAF (416 to end residues) at 1 uM using myelin basic protein as substrate measured after 40 mins in presence of [gamma33P]ATP by scintillation counting method relative to control.
Experiment [7] concerns Hepatocyte growth factor receptor (Homo sapiens), P08581 [D1228H]. Nature of the experiment: Inhibition of recombinant human MET A1209G/V1290L/D1246H mutant (974 to end residues) at 1 uM using KKKGQEEEYVFIE as substrate measured after 40 mins in presence of [gamma33P]ATP by scintillation counting method relative to control.
In experiment [8] the target is Receptor-interacting serine/threonine-protein kinase 2 (Homo sapiens) (UniProt O43353). Briefly: Inhibition of human RIPK2 (1 to 299 residues) at 1 uM using myelin basic protein as substrate measured after 120 mins in presence of [gamma33P]ATP by scintillation counting method relative to control. An outline of the steps:
(§1)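 Percent inhibition of kinase activity at a single compound concentration, measured by the outsourced Eurofins KinaseProfiler panel. Values are the mean of two independent experiments.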

The target in experiment [9] is TGF-beta receptor type-2 (Homo sapiens) (UniProt P37173). Briefly: Inhibition of human TGFBR2 (188 to end residues) at 1 uM using myelin basic protein as substrate measured after 120 mins in presence of [gamma33P]ATP by scintillation counting method relative to control. An outline of the steps: as §1
In the next experiment the test system is A549. Briefly: Downregulation of cyclin T1 expression in human A549 cells at 0.25 to 1 uM after 24 hrs by Western blot analysis. Format: functional, cell-based. The procedure, abridged:
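A549 and H1299 cells treated for 24 h with serial dilutions alongside a DMSO control. Protein extracts resolved and immunoblotted.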

A further experiment has as its system PC-9. Briefly: Antiproliferative activity against human PC9 cells assessed as inhibition of cell viability after 72 hrs by CCK-8 assay. It is filed as functional, cell-based. The note with it: PC-9, 72 h. The procedure, abridged:
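Cells kept at 37 °C, 5% CO2 in DMEM or RPMI-1640 with 10% FBS and 1% penicillin/streptomycin, then seeded at 3000 cells/well (adherent) or 10,000 cells/well (suspension). Exposed to a range of concentrations for 72 h. CCK-8 added for 1-4 h before reading A450. […] Three independent experiments.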

The target of experiment [10] is Testis-specific serine/threonine-protein kinase 4 (Homo sapiens) (UniProt Q6SA08). Briefly: Inhibition of recombinant full-length human TSSK4 at 1 uM using KKLNRTLSFAEPG as substrate measured after 40 mins in presence of [gamma33P]ATP by scintillation counting method relative to control.
Testis-specific serine/threonine-protein kinase 4 (Homo sapiens), sequence (Q6SA08 whole entry): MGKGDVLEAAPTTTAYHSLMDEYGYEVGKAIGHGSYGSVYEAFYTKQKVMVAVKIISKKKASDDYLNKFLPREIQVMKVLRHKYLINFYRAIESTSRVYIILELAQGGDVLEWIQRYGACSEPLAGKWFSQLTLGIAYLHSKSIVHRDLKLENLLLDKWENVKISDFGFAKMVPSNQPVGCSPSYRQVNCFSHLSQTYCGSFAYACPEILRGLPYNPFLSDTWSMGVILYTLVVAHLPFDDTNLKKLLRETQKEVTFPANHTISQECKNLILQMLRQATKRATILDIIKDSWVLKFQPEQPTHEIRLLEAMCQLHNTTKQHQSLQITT
In experiment [11] the target is Tyrosine-protein kinase Fgr (Homo sapiens) (UniProt P09769). Nature of the experiment: Inhibition of recombinant human FGR (2 to end residues) at 1 uM using poly(Glu, Tyr) 4:1 as substrate measured after 40 mins in presence of [gamma33P]ATP by scintillation counting method relative to control.
Tyrosine-protein kinase Fgr (Homo sapiens), sequence (P09769 2-529 limits assumed): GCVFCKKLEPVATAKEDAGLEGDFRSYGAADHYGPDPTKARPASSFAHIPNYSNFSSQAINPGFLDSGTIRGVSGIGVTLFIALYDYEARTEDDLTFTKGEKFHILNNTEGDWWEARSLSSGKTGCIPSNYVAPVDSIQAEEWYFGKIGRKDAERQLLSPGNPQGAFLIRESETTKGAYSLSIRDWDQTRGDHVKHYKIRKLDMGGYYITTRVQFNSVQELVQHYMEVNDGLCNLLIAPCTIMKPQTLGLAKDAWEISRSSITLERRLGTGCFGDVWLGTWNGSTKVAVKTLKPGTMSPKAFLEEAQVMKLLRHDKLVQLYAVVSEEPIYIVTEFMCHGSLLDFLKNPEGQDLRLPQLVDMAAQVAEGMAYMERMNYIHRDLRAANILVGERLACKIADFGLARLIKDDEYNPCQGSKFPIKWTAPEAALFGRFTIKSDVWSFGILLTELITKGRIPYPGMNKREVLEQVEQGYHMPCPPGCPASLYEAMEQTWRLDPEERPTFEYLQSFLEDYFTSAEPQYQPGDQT
For experiment [12], the target named is Tyrosine-protein kinase HCK (Homo sapiens) (UniProt P08631). Briefly: Inhibition of recombinant human HCK (230 to 497 residues) at 1 uM using Cdc2 peptide as substrate measured after 40 mins in presence of [gamma33P]ATP by scintillation counting method relative to control.
The target in experiment [13] is Leukocyte tyrosine kinase receptor (Homo sapiens) (UniProt P29376). Nature of the experiment: Inhibition of recombinant human LTK (450 to end residues) at 1 uM using GEEPLYWSFPAKKK as substrate measured after 40 mins in presence of [gamma33P]ATP by scintillation counting method relative to control.
Experiment [14] addresses Serine/threonine-protein kinase D2 (Homo sapiens) (UniProt Q9BZL6). Briefly: Inhibition of recombinant full-length human PKD2 at 1 uM using KKLNRTLSVA as substrate measured after 40 mins in presence of [gamma33P]ATP by scintillation counting method relative to control.
Experiment [15] has as its target Dual specificity protein kinase CLK1 (Homo sapiens) (UniProt P49759). Briefly: Inhibition of recombinant human CLK1 (130 to end residues) at 1 uM using ERMRPRKRQGSVRRRV as substrate measured after 40 mins in presence of [gamma33P]ATP by scintillation counting method relative to control.
For experiment [16], the target named is Serine/threonine-protein kinase MRCK alpha (Homo sapiens) (UniProt Q5VT25). Briefly: Inhibition of recombinant human MRCKalpha (1 to 473 residues) at 1 uM using KKRNRTLTV as substrate measured after 40 mins in presence of [gamma33P]ATP by scintillation counting method relative to control.
Experiment [17] addresses 5'-AMP-activated protein kinase catalytic subunit alpha-2 (Homo sapiens) (UniProt P54646). Nature of the experiment: Inhibition of full length recombinant human AMPK alpha2 at 1 uM using AMARAASAAALARRR as substrate measured after 40 mins in presence of [gamma33P]ATP by scintillation counting method relative to control.
Experiment [18] concerns the target Serine/threonine-protein kinase/endoribonuclease IRE1 (Homo sapiens) (UniProt O75460). Nature of the experiment: Inhibition of recombinant human IRE1 (465 to end residues) at 1 uM using myelin basic protein as substrate measured after 40 mins in presence of [gamma33P]ATP by scintillation counting method relative to control.
Experiment [19] has as its target Insulin receptor-related protein (Homo sapiens) (UniProt P14616). Nature of the experiment: Inhibition of recombinant human IRR (943 to 1266 residues) at 1 uM using myelin basic protein as substrate measured after 40 mins in presence of [gamma33P]ATP by scintillation counting method relative to control.

Receptor-interacting serine/threonine-protein kinase 2 (Homo sapiens), sequence (O43353 whole entry, the tested form may be a part): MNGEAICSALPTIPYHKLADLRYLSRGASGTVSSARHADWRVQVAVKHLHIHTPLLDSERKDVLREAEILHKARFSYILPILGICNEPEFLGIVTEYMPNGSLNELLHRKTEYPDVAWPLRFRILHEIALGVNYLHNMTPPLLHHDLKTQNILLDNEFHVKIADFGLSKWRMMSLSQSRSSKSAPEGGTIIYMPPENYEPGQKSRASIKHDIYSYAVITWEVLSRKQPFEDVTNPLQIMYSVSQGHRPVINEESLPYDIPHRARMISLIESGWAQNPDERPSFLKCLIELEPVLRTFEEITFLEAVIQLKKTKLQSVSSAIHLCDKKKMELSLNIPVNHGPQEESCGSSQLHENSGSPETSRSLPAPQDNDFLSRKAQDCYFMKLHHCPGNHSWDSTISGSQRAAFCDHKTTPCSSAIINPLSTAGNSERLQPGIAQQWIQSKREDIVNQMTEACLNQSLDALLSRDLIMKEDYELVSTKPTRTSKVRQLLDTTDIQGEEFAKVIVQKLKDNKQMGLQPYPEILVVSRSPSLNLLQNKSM
Serine/threonine-protein kinase D2 (Homo sapiens), sequence (Q9BZL6 whole entry): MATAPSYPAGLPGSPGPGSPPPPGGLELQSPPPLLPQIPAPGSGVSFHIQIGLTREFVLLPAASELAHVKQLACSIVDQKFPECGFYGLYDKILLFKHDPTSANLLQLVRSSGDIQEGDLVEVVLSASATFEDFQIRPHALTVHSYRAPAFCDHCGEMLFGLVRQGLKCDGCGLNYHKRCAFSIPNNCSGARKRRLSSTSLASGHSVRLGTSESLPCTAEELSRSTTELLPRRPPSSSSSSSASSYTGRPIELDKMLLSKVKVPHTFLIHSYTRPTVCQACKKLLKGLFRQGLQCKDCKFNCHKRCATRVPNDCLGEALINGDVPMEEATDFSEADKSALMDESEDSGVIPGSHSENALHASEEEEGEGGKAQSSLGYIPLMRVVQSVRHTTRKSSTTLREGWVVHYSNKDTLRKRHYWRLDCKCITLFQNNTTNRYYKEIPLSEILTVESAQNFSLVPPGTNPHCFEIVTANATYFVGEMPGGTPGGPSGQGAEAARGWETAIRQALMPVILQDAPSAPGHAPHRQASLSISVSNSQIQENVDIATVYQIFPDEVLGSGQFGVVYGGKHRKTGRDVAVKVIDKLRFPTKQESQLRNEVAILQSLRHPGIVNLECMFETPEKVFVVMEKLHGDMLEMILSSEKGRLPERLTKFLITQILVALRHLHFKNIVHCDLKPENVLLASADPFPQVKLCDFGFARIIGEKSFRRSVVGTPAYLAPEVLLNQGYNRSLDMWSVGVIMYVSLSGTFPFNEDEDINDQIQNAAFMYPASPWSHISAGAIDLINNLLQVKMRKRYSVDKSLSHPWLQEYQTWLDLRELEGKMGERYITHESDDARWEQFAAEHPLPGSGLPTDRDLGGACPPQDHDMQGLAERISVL
Serine/threonine-protein kinase/endoribonuclease IRE1 (Homo sapiens), sequence (O75460 19-977 limits assumed): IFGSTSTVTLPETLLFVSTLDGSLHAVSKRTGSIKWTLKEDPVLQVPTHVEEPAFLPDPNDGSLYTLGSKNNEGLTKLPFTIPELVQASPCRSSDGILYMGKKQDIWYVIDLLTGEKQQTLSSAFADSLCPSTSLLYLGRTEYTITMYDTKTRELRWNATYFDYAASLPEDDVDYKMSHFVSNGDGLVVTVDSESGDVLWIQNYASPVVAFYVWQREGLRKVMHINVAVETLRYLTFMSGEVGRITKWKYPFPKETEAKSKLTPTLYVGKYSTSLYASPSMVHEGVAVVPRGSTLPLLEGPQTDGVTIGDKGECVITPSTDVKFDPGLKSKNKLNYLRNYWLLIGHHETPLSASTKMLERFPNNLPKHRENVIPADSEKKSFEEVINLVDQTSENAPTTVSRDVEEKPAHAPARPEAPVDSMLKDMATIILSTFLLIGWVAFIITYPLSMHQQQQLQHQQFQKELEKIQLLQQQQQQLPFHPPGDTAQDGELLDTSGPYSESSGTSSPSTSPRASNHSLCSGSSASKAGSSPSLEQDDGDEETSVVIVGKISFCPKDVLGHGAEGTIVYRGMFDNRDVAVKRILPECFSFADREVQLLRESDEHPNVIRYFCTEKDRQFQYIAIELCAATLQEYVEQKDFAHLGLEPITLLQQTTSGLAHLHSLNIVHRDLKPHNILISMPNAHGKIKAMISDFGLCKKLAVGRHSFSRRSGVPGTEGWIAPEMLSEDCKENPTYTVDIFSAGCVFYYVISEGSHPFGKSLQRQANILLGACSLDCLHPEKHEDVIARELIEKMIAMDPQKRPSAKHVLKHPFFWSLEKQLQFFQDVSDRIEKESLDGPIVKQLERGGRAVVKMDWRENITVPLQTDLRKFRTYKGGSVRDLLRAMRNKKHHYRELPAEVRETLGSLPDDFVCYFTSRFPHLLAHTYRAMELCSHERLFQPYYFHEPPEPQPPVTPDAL
Dual specificity protein kinase CLK1 (Homo sapiens), sequence (P49759 whole entry, looked up, the tested form may be a part): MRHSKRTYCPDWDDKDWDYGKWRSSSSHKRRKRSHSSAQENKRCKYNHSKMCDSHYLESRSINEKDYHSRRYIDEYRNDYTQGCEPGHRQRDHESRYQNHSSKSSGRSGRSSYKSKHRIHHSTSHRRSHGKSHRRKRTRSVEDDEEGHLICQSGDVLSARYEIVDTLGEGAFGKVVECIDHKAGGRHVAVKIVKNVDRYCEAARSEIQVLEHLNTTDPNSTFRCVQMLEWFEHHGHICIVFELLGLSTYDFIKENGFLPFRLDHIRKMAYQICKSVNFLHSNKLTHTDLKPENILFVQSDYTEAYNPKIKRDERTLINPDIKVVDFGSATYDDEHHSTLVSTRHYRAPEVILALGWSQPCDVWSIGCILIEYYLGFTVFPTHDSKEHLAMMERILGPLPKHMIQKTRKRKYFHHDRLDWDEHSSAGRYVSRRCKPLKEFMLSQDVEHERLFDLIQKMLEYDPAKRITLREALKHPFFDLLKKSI

Consider `CN(C)C(=O)c1cc2cnc(Nc3ccc(NC(=O)CCCCCCCN=C=S)cc3)nc2n1C1CCCC1`, for which the inhibition – broadly, the change of the read-out against control, counted positive when it falls – was 28% in [1]; 2% in [2]; -4% in the experiment listed under Homo sapiens; 72% in experiment [3]; 4% in experiment [4]; 2% in experiment [5]. For the same compound, the inhibition in experiment [6] was 34%; in [7], 74%; in experiment [8], 24%; in experiment [9], 15%; in experiment [10], -7%; in experiment [11], 66%. In addition, the inhibition in [12] was 9%; in experiment [13], 33%; in [14] it was -6%; in experiment [15], 14%; in experiment [16] it was -5%; in experiment [17], 20%. For the same compound, the inhibition in [18] stood at 29%; in experiment [19], 3%. Further, in the experiment with A549, the outcome was Active. In addition, the IC50 (as a rule, the concentration that gives 50% inhibition) in the experiment on PC-9 is 947 nM.
